Reference: publication PMC6570502 (Chembiochem : a European journal of chemical biology, 2019)
Substitutions are numbered along the chain they refer to.

Columns and labels:
Format in all cases: biochemical
KDM4A N198A mutant [1] = molecular target: T1, KDM4A N198A mutant (Homo sapiens, UniProt O75164, N198A); assay: Demethylation of full-length H3Kc9me3 by western blot with H3K9me3 antibody; settings: in presence of 2KG
T1 sequence (O75164 1-1064 N198A): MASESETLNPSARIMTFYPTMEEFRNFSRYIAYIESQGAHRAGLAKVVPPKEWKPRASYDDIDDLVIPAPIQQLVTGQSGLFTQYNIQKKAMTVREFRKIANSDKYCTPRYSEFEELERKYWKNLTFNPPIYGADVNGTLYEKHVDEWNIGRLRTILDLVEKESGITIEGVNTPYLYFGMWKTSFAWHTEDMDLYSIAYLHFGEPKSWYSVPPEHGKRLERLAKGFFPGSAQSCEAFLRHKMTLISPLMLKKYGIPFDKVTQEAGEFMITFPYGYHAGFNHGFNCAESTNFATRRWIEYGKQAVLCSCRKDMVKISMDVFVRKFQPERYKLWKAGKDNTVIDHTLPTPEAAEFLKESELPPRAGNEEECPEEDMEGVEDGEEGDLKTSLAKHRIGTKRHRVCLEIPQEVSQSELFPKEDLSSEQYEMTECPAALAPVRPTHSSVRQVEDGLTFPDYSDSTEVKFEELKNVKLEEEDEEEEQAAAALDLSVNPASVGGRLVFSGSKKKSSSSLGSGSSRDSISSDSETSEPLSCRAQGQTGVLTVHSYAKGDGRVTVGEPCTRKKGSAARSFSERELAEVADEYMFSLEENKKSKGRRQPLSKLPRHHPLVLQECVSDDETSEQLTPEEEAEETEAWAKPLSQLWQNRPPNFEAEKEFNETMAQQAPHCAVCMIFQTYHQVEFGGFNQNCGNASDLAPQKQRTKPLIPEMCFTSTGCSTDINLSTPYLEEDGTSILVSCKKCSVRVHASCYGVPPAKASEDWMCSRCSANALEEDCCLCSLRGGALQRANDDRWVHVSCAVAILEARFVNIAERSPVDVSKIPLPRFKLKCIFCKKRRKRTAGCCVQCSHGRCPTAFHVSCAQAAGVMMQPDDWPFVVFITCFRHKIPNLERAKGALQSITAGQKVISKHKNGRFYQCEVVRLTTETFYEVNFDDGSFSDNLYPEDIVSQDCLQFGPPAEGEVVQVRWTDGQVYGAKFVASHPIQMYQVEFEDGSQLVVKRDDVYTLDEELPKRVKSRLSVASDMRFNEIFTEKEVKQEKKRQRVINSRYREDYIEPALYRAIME
Summary of the method: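 Substrate is full-length histone H3 carrying a trimethyl-lysine analogue at K9 (H3KC9me3), installed chemically by the thialysine approach and verified by ESI-HRMS. The substrate is incubated with the KDM4A N198A mutant. Remaining K9 trimethylation is then detected by western blot with an anti-H3K9me3 antibody.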

wild type KDM4A = molecular target: T2, wild type KDM4A (Homo sapiens, UniProt O75164); assay: MALDI demethylase assay, H3K9me3 substrate peptide, wild type enzyme; settings: 3 mM compound
T2 sequence (O75164 1-1064): T1 sequence (O75164 1-1064 N198A) with A198N

KDM4A N198A mutant [2] = molecular target: T1, KDM4A N198A mutant; assay: MALDI demethylase assay, H3K9me3 substrate peptide, N198A mutant; settings: for inhibition of demethylase activity: 100 μM compound, 50 μM 2KG, MALDI-MS; for IC50: MALDI demethylase assay, dose-dependent
KDM4A N198G mutant = molecular target: T3, KDM4A N198G mutant (Homo sapiens, UniProt O75164, N198G); assay: MALDI demethylase assay, H3K9me3 substrate peptide, N198G mutant
T3 sequence (O75164 1-1064 N198G): T1 sequence (O75164 1-1064 N198A) with A198G

| Molecule | inhibition of demethylation of full-length H3Kc9me3 (KDM4A N198A mutant [1]) | inhibition of wild type KDM4A (wild type KDM4A) | inhibition of demethylase activity (KDM4A N198A mutant [2]) | IC50 (KDM4A N198A mutant [2]; N198A mutant) [µM] | Hill slope (KDM4A N198A mutant [2]; N198A mutant, dose-response of IC50 experiment) | inhibition of demethylase activity (KDM4A N198G mutant; 100 μM compound, 50 μM 2KG, MALDI-MS) | IC50 (KDM4A N198G mutant; N198G mutant, MALDI demethylase assay) [µM] | selectivity over the wild type enzyme (KDM4A N198A mutant [2]; N198A mutant vs wild type KDM4A) |
| --- | --- | --- | --- | --- | --- | --- | --- | --- |
| CCC(NC(=O)C(=O)O)C(=O)O (centres unmarked) [compound 3, ethyl-NOG] | significantly inhibited | About 50% | significantly inhibited | 139 | −1.06 |  |  |  |
| CC(C)C[C@H](NC(=O)C(=O)O)C(=O)O [compound 7, leucine-NOG] |  |  |  |  |  | inhibited | 288 |  |
| propyl-NOG [compound 5] |  | no more than 30% | significantly inhibited | 80 |  |  |  | more than 20 fold |
